Experiment [1] can be described thus: Relative binding affinity evaluated against mouse Ribonucleotide Reductase (RR). In outline: (§1)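 Competition of free ligand with column-bound FTLDADF (Sepharose mixed ~60:40 with underivatized Sepharose) for mouse R1. mR1 (4.4 μM) premixed with ligand (typically 100 μM) in 50 mM Tris pH 8.5, 10 mM DTT, 100 μM dTTP, held 30 min on spin column, then centrifuged. Eluted R1 measured by Bradford assay, duplicates; Kd derived from elution versus no-ligand control, expressed relative to AcFTLDADF standard.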

Experiment [2] in a line: Relative dissociation constant evaluated against mouse Ribonucleotide Reductase (RR). In outline:
as §1

Non-standard residues stand in square brackets, D forms with d. Residues, ends and D or L forms follow the SMILES beside them. aThr = C[C@H](O)[C@H](N)C(=O)O

The compound `CC(=O)N[C@@H](Cc1ccc(O)cc1)C(=O)N[C@H](C(=O)N[C@@H](CC(C)C)C(=O)N[C@@H](CC(=O)O)C(=O)N[C@@H](C)C(=O)N[C@@H](CC(=O)O)C(=O)N[C@@H](Cc1ccccc1)C(=O)O)[C@H](C)O` displayed a Relative Ki in experiment [1] of 15. `CC(=O)N[C@@H](Cc1ccccc1)C(=O)N[C@H](C(=O)N[C@@H](CC(C)C)C(=O)N[C@@H](CC(=O)O)C(=O)N[C@@H](C)C(=O)N[C@@H](CC(=O)O)C(=O)N[C@@H](Cc1c[nH]cn1)C(=O)O)[C@H](C)O`: the Relative Ki in experiment [1] is above 20. This compound also gave a Relative Kd in experiment [2] of 29. On to `CC(=O)N[C@@H](Cc1ccccc1)C(=O)N[C@H](C(=O)N[C@@H](CC(C)C)C(=O)N[C@@H](CC(=O)O)C(=O)N[C@@H](C)C(=O)N[C@@H](CC(=O)O)C(=O)N[C@@H](CC(C)C)C(=O)O)[C@H](C)O` (Ac-F[aThr]LDADL-OH), for which the Relative Ki in experiment [1] is above 35.

For `CC(=O)N[C@@H](Cc1ccccc1)C(=O)N[C@H](C(=O)N[C@@H](CC(C)C)C(=O)N[C@@H](CC(=O)O)C(=O)N[C@@H](C)C(=O)N[C@@H](CC(=O)O)C(=O)N[C@@H](Cc1ccccc1)C(=O)N[C@@H](C)C(=O)N[C@@H](C)C(=O)O)[C@H](C)O` (Ac-F[aThr]LDADFAA-OH), the Relative Ki in experiment [1] is above 35. Turning to `CC(=O)N[C@@H](Cc1ccccc1)C(=O)N[C@H](C(=O)N[C@@H](CC(C)C)C(=O)N[C@@H](CC(=O)O)C(=O)N[C@@H](C)C(=O)N[C@@H](CC(=O)O)C(=O)N[C@@H](Cc1ccc(Cl)cc1)C(=O)O)[C@H](C)O`, the Relative Ki in experiment [1] is 3.2. This compound displayed a Relative Kd in experiment [2] of 3.1. The matching figures for `CC(=O)N[C@@H](Cc1ccccc1)C(=O)N[C@H](C(=O)N[C@@H](CC(C)C)C(=O)N[C@@H](CC(=O)O)C(=O)N[C@@H](C)C(=O)N[C@@H](CC(=O)O)C(=O)N[C@@H](Cc1ccccc1)C(=O)O)[C@H](C)O`: 1 and 1.

In experiment [2], `CC(C)C[C@H](NC(=O)[C@@H](NC(=O)[C@H](Cc1ccccc1)NC(=O)Cc1ccccc1)[C@H](C)O)C(=O)N[C@@H](CC(=O)O)C(=O)N[C@@H](C)C(=O)N[C@@H](CC(=O)O)C(=O)N[C@@H](Cc1ccccc1)C(=O)O` displayed a Relative Kd of 0.8. Same read-out and setting: the result for `CC(=O)N[C@@H](CC(C)C)C(=O)N[C@H](C(=O)N[C@@H](CC(C)C)C(=O)N[C@@H](CC(=O)O)C(=O)N[C@@H](C)C(=O)N[C@@H](CC(=O)O)C(=O)N[C@@H](Cc1ccccc1)C(=O)O)[C@H](C)O` (Ac-L[aThr]LDADF-OH) reads above 30. `CC(C)C[C@H](NC(=O)[C@@H](NC(=O)[C@@H](N)Cc1ccccc1)[C@H](C)O)C(=O)N[C@@H](CC(=O)O)C(=O)N[C@@H](C)C(=O)N[C@@H](CC(=O)O)C(=O)N[C@@H](Cc1ccccc1)C(=O)O` (H-F[aThr]LDADF-OH): the Relative Ki in experiment [1] is above 40. `CC(=O)N[C@@H](Cc1ccccc1)C(=O)N[C@H](C(=O)N[C@@H](CC(C)C)C(=O)N[C@@H](CC(=O)O)C(=O)N[C@@H](C)C(=O)N[C@@H](CC(=O)O)C(=O)N[C@@H](Cc1ccccc1Cl)C(=O)O)[C@H](C)O` yielded a Relative Kd in experiment [2] of 12.

These data come from ChEMBL document CHEMBL1134462, “Toward a rational design of peptide inhibitors of ribonucleotide reductase: structure-function and modeling studies” (J Med Chem, 2001).
